Most compounds without a hit are left out; they make up all but 3.5% or so of the library.
HTRA1 inhibitor = inhibitors of human serine peptidase HTRA1. Q92743. recombinant HTRA1, FP-rhodamine activity-based probe, fluorescence polarization. inhibition, % at 5.96 µM. 0.5% of 340,000 active; in the data active = inhibition above about 36%;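 note: 0% = enzyme with DMSO and 100% = wells lacking enzyme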
Target sequence (Q92743 whole entry, looked up): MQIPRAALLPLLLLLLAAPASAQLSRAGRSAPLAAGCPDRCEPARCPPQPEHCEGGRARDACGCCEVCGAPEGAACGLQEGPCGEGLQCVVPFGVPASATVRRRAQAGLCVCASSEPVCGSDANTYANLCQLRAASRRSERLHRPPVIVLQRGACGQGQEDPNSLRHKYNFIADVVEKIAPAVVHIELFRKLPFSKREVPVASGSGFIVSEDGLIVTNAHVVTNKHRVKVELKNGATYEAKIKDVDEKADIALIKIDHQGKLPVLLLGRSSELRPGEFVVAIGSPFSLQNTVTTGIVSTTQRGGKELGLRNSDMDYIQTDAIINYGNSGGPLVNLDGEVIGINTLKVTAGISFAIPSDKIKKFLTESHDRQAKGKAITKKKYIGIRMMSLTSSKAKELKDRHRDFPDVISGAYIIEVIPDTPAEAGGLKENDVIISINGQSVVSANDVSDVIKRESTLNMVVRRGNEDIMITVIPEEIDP
ABHD4 inh = inhibitors of mouse ABHD4; 0.54% of 370,000 active; inhibition, % at 8.92 µM; purified mABHD4, FP-Rh probe fluorescence polarization; Q8VD66;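 active = inhibition exceeding the mean over every tested compound plus 3 SD, cut at about 30% in these data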;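 note: 0% = plate median of compound wells and 100% = S159A mutant with DMSO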
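Assay system: Wild-type mouse ABHD4 protein | Medium: HEPES pH 7.0 buffer, 150 mM NaCl, 0.01% Pluronic F-127 | Incubation: Enzyme–compound pre-incubation 45 min, then probe 60 min, both 25 °C | Technique: Fluorescence polarization with parallel and perpendicular emission, 525/598 nm | Evaluation: % inhibition of FP-Rh probe binding versus controls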
SIAE inh = inhibitors of human sialic acid acetylesterase SIAE. Q9HAT2. SIAE FP-Rh probe binding, fluorescence polarization. inhibition, % at 9.66 µM. 0.69% of 370,000 active. AID 1053197;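 active = inhibition above a cutoff: mean of compounds within the control limits plus 3 SD of those, cut at about 17% in these data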;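 note: 0% = plate median of compound wells and 100% = probe without SIAE protein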
PRMT1 FP inh = blocks human protein arginine methyltransferase 1. Q99873. recombinant PRMT1, activity-based probe fluorescence polarization. inhibition, % at 2.79 µM. 1.3% of 370,000 active. AID 652257;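 active = inhibition above about 21% made by adding two undisclosed values, limit read from the data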
rCAG RNA binder = r(CAG) repeat RNA binding; inhibition, % at 3 µM; AID 651821; 1.3% of 370,000 active; TO-PRO-1 dye displacement fluorescence;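 active = inhibition above the plate cutoff, the mean of all test compounds on that plate plus 3 SD, cut at about 35% in these data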;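 note: 0% = DMSO alone and 100% = 100 µM mitoxantrone as full dye displacement; higher means more dye released from RNA so lower well fluorescence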
TCR CD3 inh = inhibitors of human TCR-CD3 interaction | TAMRA-labeled TCR probe fluorescence, biochemical | inhibition, % at 9.4 µM | 0.37% of 360,000 active | AID 651800;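 note: recombinant mutant TCR 2C K166C tagged with TAMRA read by polarization; 0% = receptor in buffer alone and 100% = receptor with positive control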
BSA TAMRA ctr = counter-screen for TCR-CD3 interaction inhibitors: BSA probe; TAMRA-labeled BSA probe fluorescence counterscreen; 10% of 1,200 active; inhibition, % at 9.4 µM; shares compounds with TCR CD3 inh; in the data active = inhibition above about 23%;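 note: 0% = buffer low control and 100% = reference high control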
TCR-CD3 conf = TCR-CD3 interaction inhibition, confirmation | inhibition, % at 9.4 µM | shares compounds with TCR CD3 inh | 48% of 1,200 active | TAMRA-labeled TCR probe fluorescence binding assay
* = called active by the depositor; nt = not tested or not shown. Cut-off read from the data, not from the text of the source, unless noted: active = inhibition above about 19%; inactive = the rest.

SMILES	HTRA1 inhibitor	ABHD4 inh	SIAE inh	PRMT1 FP inh	rCAG RNA binder	TCR CD3 inh	BSA TAMRA ctr	TCR-CD3 conf
Cc1n[nH]c(=S)n1/N=C/c1c(O)ccc2ccccc12	6	5	5	1	1	30*	-4	18
COC(=O)c1sccc1NC(=O)CSc1ccccc1NS(=O)(=O)c1ccc(F)cc1	-21	-15	-4	1	27	-5	nt	nt
NC(=O)[C@@H]1CC2(CC(c3cccc(NC(=O)COc4ccc(Cl)cc4)c3)=NO2)CN1C(=O)COc1ccc(Cl)cc1 (stereo partly drawn)	-78	-38	-60	0	7	27*	13	24*
CCCNC(=O)C(Cc1ccccc1)NC(=O)c1ccc(C(F)(F)F)cc1 (stereo not drawn)	-3	5	-2	-1	-7	22*	-2	4
COC(=O)C[C@H]1CC[C@H]2[C@H](COc3ccc(NC(=O)C4CCOCC4)cc3C(=O)N2C)O1	nt	-3	-1	-1	3	nt	nt	nt
CN1OC[C@@H]2CN(Cc3ccccc3)[C@H](c3cccc(-c4ccc(C#N)cc4)c3)C[C@@H]21	-37	3	-3	3	5	24*	1	5
Cc1nc2ccccc2c(=O)n1/N=C/c1c(O)ccc2ccccc12	5	5	4	1	2	24*	-9	8
N#Cc1c(-c2ccccc2)c(-c2ccccc2)nn(CC(=O)NNC(=O)Nc2ccc(Cl)c(Cl)c2)c1=O	-92	-137	-181	-3	23	30*	20	45*
COc1ccc(-c2cnnn2-c2ccc(NC(=O)c3ccc(S(=O)(=O)N4CCCCC4)cc3)cc2)cc1	-64	-60	-82	3	16	24*	29*	39*
C=CCN(C(=O)[C@@H](CCCC)[C@@H](O)c1ccc(C(C)=O)cc1)c1ccccc1	nt	9	0	-3	-1	nt	nt	nt
CC(=O)C1(C(=O)NC2CCCC2)CC(c2ccccn2)=NO1 (stereo not drawn)	nt	-1	-3	2	-1	nt	nt	nt
OCc1nc2ccccc2n1CCc1ccccc1	0	-1	-7	2	-1	23*	-6	-3
CCn1c2ccccc2c2cc(NC(=O)c3cc4c(C)nn(-c5ccccc5)c4s3)ccc21	nt	1	5	1	20	nt	nt	nt
CNC(=S)NNC(=O)c1oc2nc(-c3ccccc3)cc(C)c2c1N	23	12	-2	18	6	29*	-1	18
CCC[C@H]1[C@@H](OC(=O)NCc2ccc(Cl)c(Cl)c2)CC[C@@]23CCCN2C(=O)CCC[C@@H]13	nt	7	-4	0	nt	nt	nt	nt
CCCCN(C(=O)c1cccc(-n2cccc2)c1)c1c(N)n(CCCC)c(=O)[nH]c1=O	-10	0	-2	16	29	39*	-9	10
Cc1cc2c(nc1C)CCCN2Cc1ccccn1	nt	18	12	19	4	39*	39*	34*
O=C(CP(=O)(c1ccccc1)c1ccccc1)N/N=C/c1cc(Br)cc(Br)c1O	29	4	11	-2	4	50*	-9	51*
C=CCn1c(=NC(=O)c2ccc(S(=O)(=O)N3CCc4ccccc4C3)cc2)sc2cc(S(N)(=O)=O)ccc21	-78	-38	-61	1	27	31*	13	31*
CCC(CC)C(C(=O)NCc1ccccc1)N1CCN(c2cccc(C)c2C)CC1 (stereo not drawn)	nt	-5	3	-4	1	31*	-1	-1
CC1CCCCN1C(=O)COC(=O)CNC(=O)c1ccc(Cl)cc1Cl (stereo not drawn)	6	4	6	-2	-3	6	nt	nt
CCOC(=O)C(CC)/C(C)=N\NC(=O)c1ccccc1O (stereo not drawn)	31	9	6	0	-9	35*	22	38*
CCOC(=O)[C@@]12CCC3=C1N(CCC3)C(=O)[C@H](CC(=O)N1CCN(C(=O)C3CC3)CC1)C2	nt	6	2	0	2	nt	nt	nt
CCNc1ccc(C(=O)O)cc1N	29	21	7	2	-3	23*	22	14
COc1ccc([C@H]2CC(=O)C[C@@H](CCn3cc(Cc4ccccc4)nn3)O2)cc1	nt	-3	-2	-6	2	24*	8	6
SMILES	HTRA1 inhibitor	ABHD4 inh	SIAE inh	PRMT1 FP inh	rCAG RNA binder	TCR CD3 inh	BSA TAMRA ctr	TCR-CD3 conf
CNC(=S)NNC(=O)c1cccn(Cc2cccc(C(F)(F)F)c2)c1=O	5	3	5	-4	0	26*	-1	25*
C=CCN(c1ccccc1OC)S(=O)(=O)c1cccc(C(=O)OCC(=O)c2c[nH]c3ccccc23)c1	-87	-88	-111	-1	18	44*	1	2
O=C(NNC(=O)c1ccccc1F)c1cccc(-n2cccc2)c1	4	2	-3	4	18	22*	0	26*
O=C(NNC(=O)c1cc(Cl)ccc1O)c1cccc(S(=O)(=O)N2CCOCC2)c1	21	17	13	1	18	43*	-11	31*
O=C(Cn1c(=O)oc2cc(S(=O)(=O)N3CCCC3)ccc21)N1CCN(C2CCCCC2)CC1	4	6	5	-1	1	10	nt	nt
COc1ccc(-c2cn(-c3ccc(Cl)cc3)c3[n+]2CCCCC3)cc1	0	-3	6	-1	0	34*	-6	0
CC(C)CNC(=O)OCc1cn(Cc2cc(F)ccc2F)nn1	nt	-1	-1	0	4	nt	nt	nt
O=C(Nc1ccccc1C(=O)O)c1ccccc1	3	-1	1	-1	0	-8	nt	nt
N#CCC(=O)Nc1ccc(C(=O)OC(C(=O)Nc2cc(C(F)(F)F)ccc2Cl)c2ccccc2)cc1 (stereo not drawn)	-87	-70	-97	-4	30	47*	19	34*
Cc1oc2cc(O)ccc2c(=O)c1Oc1ccccc1	7	-8	5	0	1	-10	nt	nt
O=C(Nc1ccc(N2CCCCC2)c(S(=O)(=O)Nc2ccccc2Cl)c1)c1cccnc1	-72	3	-63	4	11	5	nt	nt
COc1ccccc1OC(=O)c1ccc2nsnc2c1	-6	-2	0	3	0	21*	6	4
Cc1cc(C)n(Cc2ccc(C(=O)N/N=C/c3ccc(-c4ccc([N+](=O)[O-])cc4)o3)o2)n1	5	2	-1	-1	-33	19*	-5	28*
COc1ccc(CNC(=O)CSC(=S)N2CCCC2)cc1	-2	-6	-4	3	-5	-2	nt	nt
O=[N+]([O-])c1cc(C(F)(F)F)ccc1NC1CCN(Cc2ccccc2)CC1	nt	-2	2	-4	-7	39*	10	4
COc1ccccc1OCC(=O)N/N=C/c1cccc2cccnc12	0	-1	-4	-1	-6	-11	nt	nt
CCn1c(O)c(C=NCc2ccccc2)sc1=S	0	0	1	2	-2	-8	nt	nt
